The values below come from ChEMBL document CHEMBL3414506 (J Med Chem, 2015).

Data set [1] has as its target T1, Steroid 17-alpha-hydroxylase/17,20 lyase (Homo sapiens, UniProt P05093).
T1 sequence (P05093 whole entry): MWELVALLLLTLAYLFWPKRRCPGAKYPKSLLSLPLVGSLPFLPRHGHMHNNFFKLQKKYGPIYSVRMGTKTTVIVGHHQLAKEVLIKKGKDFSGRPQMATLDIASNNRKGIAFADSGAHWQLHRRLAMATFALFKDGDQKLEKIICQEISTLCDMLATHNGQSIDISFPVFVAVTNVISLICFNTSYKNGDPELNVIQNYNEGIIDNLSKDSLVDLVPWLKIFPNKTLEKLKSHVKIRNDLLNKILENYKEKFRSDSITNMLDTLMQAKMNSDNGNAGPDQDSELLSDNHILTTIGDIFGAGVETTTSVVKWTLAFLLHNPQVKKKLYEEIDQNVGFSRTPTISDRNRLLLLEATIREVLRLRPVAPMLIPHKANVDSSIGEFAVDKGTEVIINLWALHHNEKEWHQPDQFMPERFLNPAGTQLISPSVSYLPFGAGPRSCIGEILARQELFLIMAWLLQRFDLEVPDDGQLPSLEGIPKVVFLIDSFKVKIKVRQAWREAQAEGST
Nature of the data set: Inhibition of human CYP17 up to 10 uM using 17alpha-hydroxypregnenolone substrate relative to control. Put shortly:
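CYP17 assay with 17α-hydroxypregnenolone substrate at 10 μM (Km 560 nM). Screening used 150 nM inhibitor, tested up to 10 μM. Values are the mean ± SDM of at least two experiments.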

A short description of data set [2]: Growth inhibition of human castration-resistant prostate cancer cells. Particulars: Cancer cell lines; call rule not given here. In kind it is functional, cell-based.
Data set [3] relates to Mus musculus. Nature of the data set: Elimination half life in SCID mouse at 50 mg/kg, sc. In kind it is ADME, organism-based. Also on record: dose 50 mg/kg, route subcutaneous. Particulars: in vivo. The method in brief: (§1)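 Male SCID mice were dosed subcutaneously at 50 or 100 mg/kg. Plasma levels were measured by reverse-phase HPLC against an internal standard, with a detection limit of 100 ng/mL and inter- and intra-assay variability under 10%. Parameters were calculated noncompartmentally from the plasma concentration–time profile.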

Data set [4] relates to Mus musculus. Kind of data set: Drug elimination constant in SCID mouse at 50 mg/kg, sc. In kind it is ADME, organism-based. Also on record: dose 50 mg/kg, route subcutaneous. Conditions: in vivo. The method in brief:
as §1

A short description of data set [5]: AUC in SCID mouse at 50 mg/kg, sc. In kind it is ADME, organism-based. On the set-up: dose 50 mg/kg, route subcutaneous. Particulars: plasma. Put shortly:
as §1

Data set [6] in a line: Tmax in SCID mouse at 50 mg/kg, sc. In kind it is ADME, organism-based. Also on record: dose 50 mg/kg, route subcutaneous. Conditions: in vivo. The method in brief: as §1
A short description of data set [7]: Cmax in SCID mouse at 50 mg/kg, sc. In kind it is ADME, organism-based. On the set-up: dose 50 mg/kg, route subcutaneous. Conditions: in vivo. Put shortly: as §1
Data set [8] in a line: Mean residence time in SCID mouse at 50 mg/kg, sc. In kind it is ADME, organism-based. On the set-up: dose 50 mg/kg, route subcutaneous. Particulars: in vivo. Put shortly:
as §1

Data set [9] relates to Mus musculus. Kind of data set: Volume of distribution in SCID mouse at 50 mg/kg, sc. In kind it is ADME, organism-based. On the set-up: dose 50 mg/kg, route subcutaneous. Particulars: in vivo. Put shortly: as §1
The subject of data set [10] is Mus musculus. Nature of the data set: Elimination half life in SCID mouse at 100 mg/kg, sc. In kind it is ADME, organism-based. Also on record: dose 100 mg/kg, route subcutaneous. Particulars: in vivo. The method in brief:
as §1

Data set [11] can be described thus: AUC in SCID mouse at 100 mg/kg, sc. The format is ADME, organism-based. On the set-up: dose 100 mg/kg, route subcutaneous. Particulars: plasma. Put shortly:
as §1

Data set [12] can be described thus: Tmax in SCID mouse at 100 mg/kg, sc. Conditions: in vivo. On the set-up: dose 100 mg/kg, route subcutaneous. In kind it is ADME, organism-based. Put shortly:
as §1

Data set [13] is described as follows: Cmax in SCID mouse at 100 mg/kg, sc. The format is ADME, organism-based. Also on record: dose 100 mg/kg, route subcutaneous. Particulars: in vivo. The method in brief: as §1
A short description of data set [14]: Mean residence time in SCID mouse at 100 mg/kg, sc. In kind it is ADME, organism-based. Particulars: in vivo. Also on record: dose 100 mg/kg, route subcutaneous. The method in brief:
as §1

For data set [15], the system named is Mus musculus. Kind of data set: Volume of distribution in SCID mouse at 100 mg/kg, sc. In kind it is ADME, organism-based. Also on record: dose 100 mg/kg, route subcutaneous. Conditions: in vivo. Put shortly: as §1
The subject of data set [16] is Plasma. Kind of data set: Retention time in mouse plasma by reverse phase HPLC method. In kind it is ADME, cell-free. Put shortly: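 Mouse plasma from male SCID mice dosed s.c. at 50 or 100 mg/kg, analysed by validated reverse-phase HPLC with an internal standard. Analyte resolved from the internal standard, a metabolite and endogenous plasma components. Calibration linear; inter- and intra-assay variability under 10%; detection limit 100 ng/mL.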

The subject of data set [17] is Plasma. Kind of data set: Drug metabolism in mouse plasma assessed as retention time of metabolite by reverse phase HPLC method. The format is ADME, cell-free. Put shortly: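 Mouse plasma was analysed by reverse-phase HPLC after subcutaneous dosing. The parent compound, an internal standard, the metabolite and endogenous components were resolved by retention time.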

Data set [18] can be described thus: Clearance in SCID mouse at 50 mg/kg, sc. The format is ADME, organism-based. Also on record: dose 50 mg/kg, route subcutaneous. Conditions: in vivo. Put shortly: as §1
Data set [19] deals with LAPC4. Kind of data set: Antitumor activity against human LAPC4 cells xenografted in SCID mouse assessed as reduction in tumor volume at 0.15 mmol/kg, sc dosed twice daily starting 1 day after tumor cell inoculation and measured after 16 weeks of treatment. In kind it is functional. Put shortly:
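3 × 10^7 LAPC-4 cells were injected subcutaneously into the dorsal flank of male SCID mice. From 1 day after inoculation, mice received 0.15 mmol/kg s.c. twice daily, alongside vehicle and castrated groups. The dose was cut by 78.6% for one interval, then resumed. Tumour volume was measured weekly, and percent change was computed after 16 weeks.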
(In general: Xenograft models place foreign cells or tissue in a host animal.)

For data set [20], the system named is LAPC4. Nature of the data set: Antitumor activity against human LAPC4 cells xenografted in SCID mouse assessed as tumor volume at 0.13 mmol/kg, sc dosed twice daily (reference value: 2410.28 mm3). The format is functional.
The test system of data set [21] is LAPC4. Kind of data set: Antitumor activity against human LAPC4 cells xenografted in SCID mouse assessed as regression of tumor volume at 0.13 mmol/kg, sc dosed twice daily. In kind it is functional.
Data set [22] relates to LAPC4. Kind of data set: Antitumor activity against human LAPC4 cells xenografted in SCID mouse with castration assessed as regression of tumor volume at 0.13 mmol/kg, sc dosed twice daily. In kind it is functional.
In data set [23] the target is T1, Steroid 17-alpha-hydroxylase/17,20 lyase. Nature of the data set: Inhibition of human CYP17 expressed in Escherichia coli. The method in brief:
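Whole-cell assay: intact Escherichia coli cells expressing human CYP17 used as the enzyme source; inhibition expressed as IC50.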

Data set [24] shares this target. Kind of data set: Inhibition of human CYP17 using 17alpha-hydroxypregnenolone substrate.

For the compound `C[C@]12CC[C@H](O)CC1=CC[C@@H]1[C@@H]2CC[C@]2(C)C(n3ncnn3)=CC[C@@H]12`, the “inhibition (INH)” value in data set [1] is reported as “Not Active”.

The compound `CC(O)(CS(=O)(=O)c1ccc(F)cc1)C(=O)Nc1ccc(C#N)c(C(F)(F)F)c1` (centres undefined) [BICALUTAMIDE] registered an IC50 in data set [2] of 18000 nM.

For `C[C@]12CC[C@H](O)CC1=CC[C@@H]1[C@@H]2CC[C@]2(C)C(n3cnc4ccccc43)=CC[C@@H]12` [GALETERONE], the IC50 in [2] is 2900 nM. In addition, the “beta t1/2” value is 44.17 min with Mus musculus [3] and 36.6 min in the data set with Mus musculus [10]. In the data set on Mus musculus [4], this compound had a Kel of 0.942 h⁻¹. Also, the AUC in data set [5] was 24000 ng·h/mL; in [11], 30200 ng·h/mL. Further, the Tmax in data set [6] and in [12] was 30 min in each case. In addition, the figures for the Cmax in data set [7] and in [13] were 16800 ng/mL and 32200 ng/mL, respectively. Moreover, the values for the MRT in data set [8] and in [14] were 65.4 min and 60.5 min, respectively. Moreover, the Vd is 2.09899 L/kg in the data set with Mus musculus [9] and 3.27639 L/kg in the data set with Mus musculus [15]. Besides, the values for the Retention_time in the data set on Plasma [16] and with Plasma [17] were 21.6 min and 17.3 min, respectively. The same compound showed a CL/F in data set [18] of 33.1 mL/min/kg. Also, the inhibition in vivo at 150 µmol/kg in the data set with LAPC4 [19] came to 93.8%. Also, the Activity in the data set with LAPC4 [20] stood at 6.94 mm3. Besides, the results for the inhibition in vivo at 130 µmol/kg with LAPC4 [21] and in the data set with LAPC4 [22] were 26.6% and 60.7%, respectively.

In turn, `C[C@]12CC[C@H](O)CC1=CC[C@@H]1[C@@H]2CC[C@]2(C)C(n3ccnc3)=CC[C@@H]12` gave an IC50 in [23] of 50 nM. Moreover, the Retention_time with Plasma [16] turned out to be 11.5 min.

In data set [24], `C[C@]12CCC(=O)C=C1CC[C@@H]1[C@@H]2CC[C@]2(C)C(n3cncn3)=CC[C@@H]12` yielded an IC50 of 55 nM and a Ki of 41 nM.

With `C[C@]12CC[C@H](O)CC1=CC[C@@H]1[C@@H]2CC[C@]2(C)C(n3nccn3)=CC[C@@H]12`, in data set [1], the “inhibition (INH)” value is on record as “Not Active”.

On to `C[C@]12CC[C@H](O)CC1=CC[C@@H]1[C@@H]2CC[C@]2(C)C(n3cnnn3)=CC[C@@H]12`, for which, in [1], the “inhibition (INH)” value is recorded as “Not Active”.

As a reminder, the IC50 is the midpoint of a concentration-inhibition curve. The term AUC denotes concentration integrated over time. The term Tmax denotes the time from dosing to the highest level. What is called Cmax is the highest concentration seen after dosing. Broadly, the MRT is a mean duration of stay, worked out from the concentration-time curve. By CL/F is commonly meant clearance divided by bioavailability, as obtained after extravascular dosing. A word on the inhibition in vivo: it is the relative decrease from the control value, in per cent. A word on the Ki: it is the dissociation constant of the complex between target and ligand, obtained from inhibition or displacement. A higher Ki goes with a looser hold on the target.
